# Compound activity (PubChem)
# Hits are enriched below; roughly 5.9% of the tested compounds scored in any of these assays.
# Pf Dd2 growth: inhibitors of Plasmodium falciparum Dd2 growth. P. falciparum Dd2 growth, SYBR Green, 72 h; active compounds read low. activity change, % at 10 µM. hit rate 2.3% among 94,000; in the data active = activity change below about -80%; inconclusive = no clear call, values can overlap the other calls
# T cruzi growth-1: blocks T. cruzi growth in NIH3T3 culture; inhibition, % at 8.34 µM; AID 624255; hit rate 5.9% among 77,000; T. cruzi beta-gal in NIH3T3, GalScreen luminescence, 90 h;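 active = mean inhibition above about 93%, with at least 55% of replicates each passing it, limit read from the data, passing the limit was not always enough; inconclusive = only one of those two conditions holds; inactive = neither condition holds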
# GASC1 inh: blocks human GASC-1 (KDM4C) demethylase activity | inhibition, % at 12.5 µM | Q9H3R0 | GST-KDM4C 2-372, H3K9me3 peptide, LANCE TR-FRET | AID 720574 | hit rate 0.15% among 96,000;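 active = mean replicate inhibition above about 25%, with at least 55% of replicates also reaching it, limit read from the data, passing the limit was not always enough; inconclusive = only one of those two conditions met; inactive = neither condition met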
#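 reagent = H3K9me3 peptide substrate, Fe(II), 2-oxoglutarate | system = GST-tagged GASC-1 (JMJD2C) catalytic fragment, aa 2-372 | amount = enzyme final amount 10 nM | read-out = Fall in 671/618 emission ratio as inhibition | medium = HEPES buffer, pH 7.5, plus ascorbate | schedule = 30 min reaction, 60 min detection, RT | measured by = LANCE TR-FRET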
# IDH1 R132H inh: blocks human IDH1 R132H reductase activity | O75874 | diaphorase/resazurin fluorescence, 60 min | inhibition, % at 10 µM | hit rate 0.18% among 70,000 | AID 624101; in the data active = inhibition above about 34%; inconclusive = no clear call, values can overlap the other calls; inactive = below about 11%
# Target sequence (O75874 whole entry R132H): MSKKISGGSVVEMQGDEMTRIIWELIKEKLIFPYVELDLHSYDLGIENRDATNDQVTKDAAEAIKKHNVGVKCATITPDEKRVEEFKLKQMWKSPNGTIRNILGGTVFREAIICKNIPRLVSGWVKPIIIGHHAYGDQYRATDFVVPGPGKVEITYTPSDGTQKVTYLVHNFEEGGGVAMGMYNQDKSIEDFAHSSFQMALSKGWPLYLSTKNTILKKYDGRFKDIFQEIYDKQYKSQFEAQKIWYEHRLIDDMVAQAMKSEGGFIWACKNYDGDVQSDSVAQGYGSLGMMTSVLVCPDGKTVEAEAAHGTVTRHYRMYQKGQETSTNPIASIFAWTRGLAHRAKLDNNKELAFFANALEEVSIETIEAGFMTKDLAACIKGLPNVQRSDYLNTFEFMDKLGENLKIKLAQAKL
# T cruzi growth-2: Trypanosoma cruzi proliferation inhibition | T. cruzi beta-gal in NIH3T3, GalScreen luminescence, 90 h | AID 651739 | hit rate 72% among 5,600 | shares compounds with T cruzi growth-1 | inhibition, % at 8.35 µM;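 active = mean replicate inhibition above about 95% and at least 55% of replicates individually reaching it, limit read from the data; inconclusive = only one of the two criteria is met; inactive = neither criterion is met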
# T cruzi growth-3: blocks T. cruzi growth in NIH3T3 host cells; shares compounds with T cruzi growth-1; T. cruzi beta-gal in NIH3T3, GalScreen luminescence, 90 h; inhibition, % at 2.09 µM; hit rate 21% among 5,600; AID 651740;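 active = mean inhibition above about 95%, with at least 55% of replicates also reaching it, limit read from the data; inconclusive = meets just one of the two conditions; inactive = meets neither condition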
# NIH3T3 tox: NIH/3T3 (mouse) viability loss | AID 651742 | shares compounds with T cruzi growth-1 | cytotoxicity (signal decrease), % at 8.35 µM | NIH/3T3 viability, CellTiter-Glo ATP luminescence, 90 h | hit rate 14% among 5,600;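 active = mean signal decrease across replicates above about 35% based on untreated-well scatter, with enough replicates individually passing, limit read from the data; inconclusive = no rule stated though some were filed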
# 3T3 cytotox 2: kills mouse NIH/3T3 fibroblasts | shares compounds with T cruzi growth-1 | inhibition, % at 24.9 µM | NIH/3T3 viability, CellTiter-Glo ATP luminescence, 90 h | hit rate 56% among 5,600 | AID 651744;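 active = mean loss of cell viability signal at or above a set limit, and enough replicates individually reaching it; inconclusive = meets only the mean limit or only the replicate share; inactive = meets neither condition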
# A number is an active result; . = inactive; ? = inconclusive; / = no result given.
SMILES,Pf Dd2 growth,T cruzi growth-1,GASC1 inh,IDH1 R132H inh,T cruzi growth-2,T cruzi growth-3,NIH3T3 tox,3T3 cytotox 2
C[C@@H]1CN([C@@H](C)CO)C(=O)c2cc(NS(=O)(=O)c3cccs3)ccc2O[C@@H](C)CCCCO[C@H]1CN(C)C(=O)Nc1cccc2ccccc12,.,.,.,/,/,/,/,/
COc1ccccc1NC(=O)CSC1CC(=O)N(c2ccc(I)cc2)C1=O (stereo not drawn),/,/,/,.,/,/,/,/
C[C@H](CO)N1C[C@H](C)[C@@H](CN(C)S(=O)(=O)c2ccc(F)cc2)OCCCC[C@H](C)Oc2ccc(NS(=O)(=O)c3ccc(Cl)cc3)cc2C1=O,.,100,.,.,?,?,48,27
Cc1c(Br)c([N+](=O)[O-])nn1C(C)C(=O)Nc1ccccc1C(F)(F)F (stereo not drawn),/,/,/,.,/,/,/,/
COc1ccc(C)cc1N(CC(=O)Nc1ccc(I)cc1)S(C)(=O)=O,/,/,/,.,/,/,/,/
O=C(COc1ccc(F)cc1)Nc1ncccn1,/,/,/,.,/,/,/,/
C[C@H](CO)N1C[C@H](C)[C@H](CN(C)S(=O)(=O)c2cccs2)Oc2c(NC(=O)Nc3ccc(C(F)(F)F)cc3)cccc2C1=O,.,103,.,.,.,.,56,105
COc1cc([N+](=O)[O-])ccc1NC(=O)CSc1nc(C)cc(-c2ccc(Cl)cc2)n1,/,/,/,.,/,/,/,/
COc1ccccc1-c1ccc([C@H]2[C@@H](CO)N(C(=O)C3CC3)[C@H]2C#N)cc1,.,103,.,.,.,.,.,.
CCn1c(SCC(=O)Nc2ccc(Cl)cc2Cl)nnc1-c1ccc(Cl)c(Cl)c1,/,/,/,.,/,/,/,/
Cc1ccc(-c2ccc3c(c2)O[C@@H](CN(C)Cc2ccncc2)[C@@H](C)CN([C@@H](C)CO)S3(=O)=O)cc1,.,120.2,.,.,.,.,63.8,90.3
C[C@@H]1CN([C@@H](C)CO)S(=O)(=O)c2ccc(C3=CCCCC3)cc2O[C@@H]1CN(C)S(C)(=O)=O,.,.,.,.,/,/,/,/
N#C[C@H]1[C@@H](c2ccc(C3=CCCCC3)cc2)[C@H](CO)N1S(=O)(=O)c1ccccc1,.,97,.,/,97,.,41,100
Cc1ccc(S(=O)(=O)Nc2ccc3c(c2)CC(=O)N([C@H](C)CO)C[C@H](C)[C@@H](CN(C)Cc2ccc4c(c2)OCO4)O3)cc1,.,106,.,.,104,99,.,25
OC[C@H]1[C@H](c2ccc(C#Cc3ccccc3F)cc2)[C@@H]2CN(CC3CCOCC3)CCCCN12,.,?,.,/,106.1,.,41.1,105.6
CO[C@@H]1CN(C)C(=O)c2cc(NS(C)(=O)=O)ccc2OC[C@H](C)N(C(=O)CC2CC2)C[C@H]1C,.,.,.,.,/,/,/,/
CC(C)NC(=O)N(C)C[C@H]1Oc2cc(-c3ccncc3)ccc2S(=O)(=O)N([C@H](C)CO)C[C@H]1C,.,109,.,.,.,.,.,32
CC(C)CC#Cc1ccc2c(c1)O[C@H](CN(C)C(=O)Cc1ccccc1)[C@@H](C)CN([C@H](C)CO)S2(=O)=O,.,125.5,.,.,98.1,?,.,104.7
CC(=O)Nc1ccc(NC(=O)Cn2cc([N+](=O)[O-])cn2)cc1,/,/,/,.,/,/,/,/
CN1C(=O)c2cc(NC(=O)c3cccc(C(F)(F)F)c3)ccc2OC[C@@H]2O[C@@H](CC(=O)NCCN3CCCC3)CC[C@H]21,.,.,.,/,/,/,/,/
C[C@H]1CN([C@@H](C)CO)C(=O)Cc2cc(N(C)C)ccc2O[C@@H]1CN(C)Cc1ccc(C(F)(F)F)cc1,.,118.8,.,.,111.1,.,.,.
CC(C)C#Cc1ccc2c(c1)O[C@H](CN(C)C(=O)c1cccc(F)c1)[C@@H](C)CN([C@@H](C)CO)S2(=O)=O,.,101.3,.,.,102.6,.,.,34.5
Cc1nc(-c2ccccc2)sc1C(=O)C1C(=O)C(=O)N(CCN(C)C)C1c1cccc([N+](=O)[O-])c1 (stereo not drawn),/,/,/,.,/,/,/,/
Cc1ccc(C)c(S(=O)(=O)NCC(=O)Nc2ccc(F)c(Cl)c2)c1,/,/,/,.,/,/,/,/
C[C@H](CO)N1C[C@H](C)[C@H](CN(C)Cc2ccc(-c3ccccc3)cc2)Oc2ccc(NC(=O)NC3CCCCC3)cc2C1=O,.,111,.,.,104,.,.,47
SMILES,Pf Dd2 growth,T cruzi growth-1,GASC1 inh,IDH1 R132H inh,T cruzi growth-2,T cruzi growth-3,NIH3T3 tox,3T3 cytotox 2
COc1ccc(CNC(=O)C[C@H]2C[C@H]3c4cc(N(C)C)ccc4O[C@H]3[C@H](CO)O2)cc1,.,.,.,.,/,/,/,/
COc1ccccc1-c1ccc2c(c1)O[C@H](CN(C)C)[C@@H](C)CN([C@@H](C)CO)S2(=O)=O,.,106,.,.,98,.,.,46
O=C(NO)c1cccc(C(=O)N/N=C/c2cccc(B(O)O)c2)c1,/,/,/,.,/,/,/,/
Cc1cc(C(F)(F)F)nc(SCC(=O)Nc2cccc(Cl)c2Cl)n1,/,/,/,.,/,/,/,/
COc1ccc(OC)c(NC(=O)c2ccc(C)c(S(=O)(=O)Nc3ccc(C)cc3)c2)c1,/,/,/,.,/,/,/,/
COc1ccc(S(=O)(=O)Nc2ccc3c(c2)C(=O)N([C@@H](C)CO)C[C@H](C)[C@@H](CN(C)S(=O)(=O)c2ccc(Cl)cc2)OCCCC[C@@H](C)O3)cc1,.,98.9,.,.,101.3,113.9,.,35.2
CC(=O)N1CCCCN2[C@H](C1)[C@H](c1ccc(-c3ccc(C)cc3)cc1)[C@@H]2CO,.,99.7,.,/,106.4,.,.,29.3
CN(C)CC(=O)N1CC[C@H]2[C@@H]1c1cc(-c3ccccc3F)ccc1N(C)[C@H]2CO,.,.,.,/,/,/,/,/
COc1cccc(-c2ccc3c(c2)[C@@H]2[C@@H](CCN2C(=O)C2CCOCC2)[C@H](CO)N3)c1,.,111,.,/,.,.,.,.
C[C@@H]1CN([C@@H](C)CO)C(=O)c2cc(NC(=O)Nc3ccc(F)cc3)ccc2O[C@@H](C)CCCCO[C@H]1CN(C)Cc1ccc(C(F)(F)F)cc1,?,109.5,.,.,99.6,112.2,.,.
